In experiment [1] the test system is B16. Kind of experiment: The compound was tested […] for 50% growth inhibition against B16 melanoma cells. Type of experiment: functional, Mus musculus. The essentials:
(§1)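 B16 melanotic melanoma cells in log growth were plated at 5000 cells/well in RPMI 1640 with 10% heat-inactivated FCS and gentamycin at 37 °C under 5% CO2. Cells were exposed for 48 h to at least five drug concentrations, in triplicate, with fresh diethyl ester added at 0, 12, 24 and 36 h. Cells were trypsinized and counted on a Coulter counter. Percentage growth was calculated NCI-style against time-zero and no-drug controls. TGI is 100% growth inhibition and GI50 is 50%. Mean ± SD comes from separate experiments.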

The subject of experiment [2] is Glyoxalase I (Homo sapiens). The experiment is described as follows: The compound was tested for inhibitory activity against human glyoxalase I.
Experiment [3] relates to Glyoxalase I (Homo sapiens). The experiment is described as above. This is another data set of the same source.
In experiment [4] the test system is L1210. The experiment is described as follows: The compound was tested […] for 50% growth inhibition against L1210 murine leukemia cells. The experiment is classed as functional, Mus musculus. The essentials:
(§2)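 L1210 leukemia cells in log growth were seeded at 5000 cells/well in RPMI 1640 with 10% heat-inactivated FCS and gentamycin at 37 °C under 5% CO2. At least five concentrations spanning the GI50 were tested in triplicate for 48 h, with ester replenished at 0, 12, 24 and 36 h. Washed cells were Coulter-counted. PG = 100×(test−tzero)/(ctrl−tzero). TGI is 100% growth inhibition and GI50 is 50%. Mean ± SD comes from independent experiments.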

The test system of experiment [5] is B16. Kind of experiment: The compound was tested […] for 50% cell killing against B16 melanoma cells. The experiment is classed as functional, Mus musculus. In a few lines: (§3)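 Cultured cells, not in vivo: log-phase cells seeded at 5000 cells/well in RPMI 1640/10% heat-inactivated FCS with gentamycin, 37 °C, 5% CO2. Exposed 48 h to at least five diethyl ester concentrations in triplicate, with fresh ester added at 0, 12, 24 and 36 h. B16 cells were trypsinised and L1210 cells washed. Counted by Coulter counter, viability by trypan blue. LC50 = concentration giving 50% cell killing.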

In experiment [6] the test system is L1210. Kind of experiment: The compound was tested […] for 50% cell killing against L1210 murine leukemia cells. Type of experiment: functional, Mus musculus. In a few lines:
as §3

For experiment [7], the system named is L1210. The experiment is described as follows: The compound was tested […] for 100% growth inhibition against L1210 murine leukemia cells. Type of experiment: functional, Mus musculus. In a few lines:
as §2

The test system of experiment [8] is B16. Kind of experiment: The compound was tested […] for 100% growth inhibition against B16 melanoma cells. Type of experiment: functional, Mus musculus. The essentials:
as §1

Experiment [9] has as its system Glyoxalase I (Homo sapiens). The experiment is described as follows: The compound was tested for inhibitory activity against human glyoxalase I. This is another data set of the same source.

One may read the GI50 as the concentration giving 50% growth inhibition. The term Ki denotes a dissociation constant, usually derived from enzyme kinetics or from competition with a known ligand. Higher therefore signals a looser hold on the target. The LC50 is the concentration that kills 50% of the test population. Read a high LC50 as a less lethal substance. A word on the TGI: it is the concentration at which net growth stops. Higher therefore signals lower sensitivity of the cells. As for `CCOC(=O)CNC(=O)C(CSC(=O)N(O)c1ccc(Br)cc1)NC(=O)CCC(N)C(=O)OCC.Cl` (configuration not stated), the GI50 in [1] came to 11 µM; in experiment [4], 3 µM. For the same compound, the Ki in experiment [2] and in [3] was 0.014 µM throughout. In addition, the median lethal concentration (LC50) was determined as 54 µM in experiment [5] and 17 µM in experiment [6]. For the same compound, the total growth inhibition concentration (TGI) in [7] was determined as 7 µM; in experiment [8] it was 33 µM.

For `CCOC(=O)CNC(=O)C(CSC(=O)N(O)c1ccc(Cl)cc1)NC(=O)CCC(N)C(=O)OCC.Cl` (configuration not stated), the GI50 in experiment [1] amounted to 15 µM; in experiment [4] it was 7 µM. In addition, the inhibition constant (Ki) in experiment [2] and in experiment [3] was 0.046 µM throughout. Besides, the 50% lethal concentration (LC50) in [5] is about 47 µM; in experiment [6], 54 µM. In addition, the total growth inhibition concentration (TGI) is 27 µM in [7] and about 23 µM in experiment [8].

Consider `CCOC(=O)CNC(=O)[C@@H](CSCc1ccc(Br)cc1)NC(=O)CCC(N)C(=O)OCC` (some centres not stated), for which the figures for the GI50 in experiment [1] and in experiment [4] were 14 µM and 7 µM, respectively. The inhibitory constant (Ki) in experiment [2] and in experiment [3] was 0.17 µM each time. The figures for the LC50 in [5] and in [6] were 56 µM and 26 µM, respectively. Moreover, the total growth inhibition concentration (TGI) in [7] was found to be 11 µM; in experiment [8], 23 µM.

On to `CCOC(=O)CNC(=O)C(CSC(=O)N(O)c1ccccc1)NC(=O)CCC(N)C(=O)OCC.Cl` (configuration not stated), for which the 50% growth inhibitory concentration (GI50) was over 100 µM in [1] and 84 µM in [4]. The Ki in [9] and in experiment [2] was 0.16 µM throughout. The results for the LC50 in [5] and in [6] were over 100 µM and 271 µM, respectively. Moreover, the total growth inhibition concentration (TGI) was 135 µM in experiment [7] and over 100 µM in experiment [8].

The values are drawn from ChEMBL document CHEMBL1132413, “Mechanism-based competitive inhibitors of glyoxalase I: intracellular delivery, in vitro antitumor activities, and stabilities in human serum and mouse serum” (J Med Chem, 1999).
